CendR NRP1 mod – alters CendR peptide binding to human NRP-1; 360,000 tested, 0.85% active; O14786; FAM-RPARPAR peptide binding to NRP-1, fluorescence polarization; inhibition, % at 25 µM;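 active means inhibition or corrected inhibition above about 18%, plus a signal ratio from 0.5 to 1.5, limit read from the data, passing the limit was not always enough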
Target sequence (O14786 whole entry, looked up): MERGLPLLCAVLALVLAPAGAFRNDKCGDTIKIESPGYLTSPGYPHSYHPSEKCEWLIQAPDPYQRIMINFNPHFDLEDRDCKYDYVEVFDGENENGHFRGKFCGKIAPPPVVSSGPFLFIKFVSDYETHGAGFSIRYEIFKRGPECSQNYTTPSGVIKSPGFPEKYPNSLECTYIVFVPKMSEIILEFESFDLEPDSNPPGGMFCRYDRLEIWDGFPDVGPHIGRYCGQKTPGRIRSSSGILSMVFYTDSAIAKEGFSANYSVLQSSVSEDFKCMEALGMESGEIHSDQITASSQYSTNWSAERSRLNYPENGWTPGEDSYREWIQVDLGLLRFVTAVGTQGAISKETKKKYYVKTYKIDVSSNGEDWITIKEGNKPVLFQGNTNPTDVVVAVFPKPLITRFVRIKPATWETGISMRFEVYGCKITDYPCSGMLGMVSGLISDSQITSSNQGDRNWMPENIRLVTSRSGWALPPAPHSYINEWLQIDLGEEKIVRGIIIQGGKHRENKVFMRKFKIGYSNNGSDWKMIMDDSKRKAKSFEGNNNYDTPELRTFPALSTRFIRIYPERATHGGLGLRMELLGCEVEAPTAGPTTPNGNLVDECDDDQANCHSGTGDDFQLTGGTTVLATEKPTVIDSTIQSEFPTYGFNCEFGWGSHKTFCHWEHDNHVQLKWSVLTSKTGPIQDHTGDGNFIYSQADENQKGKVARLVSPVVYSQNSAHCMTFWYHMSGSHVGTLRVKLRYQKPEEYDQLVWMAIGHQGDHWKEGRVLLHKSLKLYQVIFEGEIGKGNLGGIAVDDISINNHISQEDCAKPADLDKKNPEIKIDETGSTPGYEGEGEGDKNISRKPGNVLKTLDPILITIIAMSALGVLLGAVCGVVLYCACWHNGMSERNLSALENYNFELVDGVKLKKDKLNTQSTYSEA
Tn7 DDE FP – disrupts Tn7 cyclic peptide binding to fibrin D-Dimer-E complex. P02675. FP displacement of FITC-Tn7 peptide from fibrin DD(E); 0% = median of compound wells per plate. inhibition, % at 8.3 µM. 370,000 tested, 0.13% active. AID 720508;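 active means inhibition above the mean of compounds falling within the control limits plus 3 SD of them, cut at about 14% in these data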
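Measure: % inhibition scaled between sample-field median and high-control FP; Test system: human fibrin DD(E); Quantity: 2 µM final DD(E) protein; Doses: one dose, 8.3 µM nominal; Schedule: compound with protein 10 min, then 3 h after probe, room temperature; Detection: fluorescence polarization; Medium: Tris buffer with calcium and detergent, pH 7.8.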
KLK7 zymogen act – activates the human kallikrein-7 zymogen; P49862; purified proKLK7, EDANS-DABCYL substrate fluorescence; 100% is mature enzyme control, 0% vehicle; activation, % at 7 µM; 370,000 tested, 0.9% active;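 active means activation above the mean of all tested compounds plus 3 SD, computed per campaign excluding outliers beyond control limits, cut at about 13% in these data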
CRFR2-BP antag – blocks CRF-induced signaling of the CRF-BP/CRF-R2 complex | HEK293 CRF-R2/CRF-BP, CRF-induced calcium fluorescence | inhibition, % at 11.8 µM | 350,000 tested, 0.59% active;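 active means inhibition of the ligand-induced calcium signal above about 50% at the single tested concentration, limit read from the data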
Tn6 DDE FP – disrupts Tn6 cyclic peptide binding to fibrin D-Dimer-E complex | Fibrin DD(E) TRITC-Tn6 fluorescence polarization displacement | inhibition, % at 8.3 µM | 370,000 tested, 0.21% active;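 active means inhibition above a per-campaign cutoff: mean of compounds within control limits plus 3 SD, cut at about 15% in these data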
CRFBP-R2 agonist – agonists of human CRF-binding protein/CRF-R2 receptor complex; HEK293 CRF-R2/CRF-BP, calcium dye fluorescence (FLIPR); percent of saturating CRF peptide response; activation, % at 13.2 µM; 350,000 tested, 0.46% active; AID 588473;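 active means activation of at least 50%, plus an integration ratio under a set limit after plate pattern correction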
A number is an active result; i = inactive; nt = no result given. Shown are actives, neighbours in structure and some others; about 2.9% of the full set was active somewhere.

SMILES	CendR NRP1 mod	Tn7 DDE FP	KLK7 zymogen act	CRFR2-BP antag	Tn6 DDE FP	CRFBP-R2 agonist
CCC1(CC)NC(=O)N(CC(=O)OCC(=O)Nc2ccc(F)c(F)c2F)C1=O	i	i	i	i	i	i
COc1ccccc1C(=O)NC(CCSC)C(=O)NC1CC1 (stereo not drawn)	i	i	i	i	i	i
CCOC(=O)c1cc(=O)cc(C(=O)OCC)o1	i	i	i	50.2	i	i
CC(C)CNC(=O)c1ccccc1Oc1ccccc1	i	i	i	i	i	i
COc1cccc(-c2ccc3c(c2)[C@@H]2C[C@H]4[C@@H](CN2CC3)[C@H](C)ON4C)c1	nt	i	i	nt	i	nt
COc1ccc(C(C)=O)cc1CSc1nnc2c(Cl)cc(Cl)cn12	i	i	i	55	i	i
Cc1cn([C@H]2C[C@H](O)[C@@H](CCC(=O)NCc3ccccc3)O2)c(=O)[nH]c1=O	i	i	i	i	i	i
COCCN1Cc2cc(C(=O)OC)c3c(c2C1=O)c1cc(OC)ccc1n3C(=O)c1ccccc1	nt	i	i	nt	i	nt
CCOC(=O)C(=NC1CCS(=O)(=O)C1)NNc1ccc(Br)cc1 (stereo not drawn)	i	i	i	i	i	i
CCOC(=O)C1=C(CSc2nc(CC)c(C)cc2C#N)OC(N)=C(C#N)C1c1ccccc1 (stereo not drawn)	i	i	i	i	i	i
O=Nc1nc2ncccn2c1-c1ccccc1	i	i	i	58	i	i
CN(C(=O)COc1ccccc1)c1nnc(C23CC4CC(CC(C4)C2)C3)s1	19.2	i	i	i	i	i
O=C(CCS(=O)(=O)c1ccc(Br)s1)N1CCc2ccccc21	34.3	i	i	i	i	i
COc1ccc(N2CS(=O)CC2=O)cc1 (stereo not drawn)	26.6	i	i	i	i	i
CN(C)c1ccc(C=c2c3ccccc3n3c2c2ccccc2[n+]3C)cc1	i	i	i	i	i	i
COC[C@@H](O)[C@H]1OCc2cccc(OC)c2[C@@H]1/C=C/c1ccccc1	nt	i	i	nt	i	nt
Cc1ccc(OCC(=O)Nc2ccc(C)c(S(=O)(=O)N3CCCCCC3)c2)c([N+](=O)[O-])n1	32	i	i	i	i	i
CCC(C(=O)Nc1ccccc1N1CCCC1)c1cccc(OC)c1 (stereo not drawn)	nt	i	i	nt	i	nt
O=C(O)C1CC(=O)N(CCOc2ccccc2)C1 (stereo not drawn)	i	i	i	63	i	i
Cc1cccc(N/C(N)=N/c2nc(C)cc(C)n2)c1	i	i	i	i	i	81
COc1ccc(C2/C=C\CN(C(=O)C3CC3)[C@H](Cc3ccccc3)C(=O)N2Cc2ccc(F)cc2)cc1 (stereo partly drawn)	i	nt	nt	i	nt	i
CCC(C)Nc1nc(C)nc2c1nnn2Cc1ccccc1 (stereo not drawn)	nt	i	i	nt	i	nt
CC(C)NS(=O)(=O)c1ccc2c(c1)oc(=O)n2C	21.9	i	i	i	i	i
CCN1CCCCC(NC(=O)c2cccc(C(F)(F)F)c2)C1=O (stereo not drawn)	nt	i	i	nt	i	nt
C=CCN1C(=O)[C@@H](CC(=O)NCc2ccc(C)o2)[C@]2(C(=O)OC)CCCCC=C12	nt	i	i	nt	i	nt
SMILES	CendR NRP1 mod	Tn7 DDE FP	KLK7 zymogen act	CRFR2-BP antag	Tn6 DDE FP	CRFBP-R2 agonist
CCCCNC(=O)c1c(CSc2ccc(Cl)cc2)noc1C(=O)NCCC	30.7	i	i	i	i	i
COc1ccc(C(=O)C2CC2c2ccc3c(c2)OCO3)cc1 (stereo not drawn)	28	i	i	i	i	i
COc1cc(C=NN=c2sc3ccccc3n2C)ccc1OCCO	nt	i	i	nt	i	nt
O=C(Nc1cccc(Cl)c1)N(CCN1CCOCC1)Cc1cccc(Cl)c1	i	i	i	i	i	i
COc1ccc(-n2c(O)c(/C=N/NS(=O)(=O)c3cc(C)ccc3C)c3ccccc3c2=O)cc1OC	i	i	i	i	i	111
CCc1nnc(NS(=O)(=O)c2ccc(NC(=S)NC(=O)/C=C/c3ccccc3)cc2)s1	i	i	i	56	i	i
O=C(NCc1ccccc1)c1ccc(CN2CCC(Cc3ccccc3)CC2)cc1	i	i	i	i	i	i
CCCCCCCCCCCCN1[C@@H](CC(=O)OC)c2cc(F)ccc2S1(=O)=O	26	i	i	i	i	i
COC(=O)[C@]12C[C@H](CC(=O)NCc3ccc(OC)c(OC)c3)C(=O)N(CCC3=CCCCC3)C1=C[C@H](C1CCCC1)O[C@@H]2C	nt	i	i	nt	i	nt
CCOc1ccc(N=C2NC(=O)S/C2=C\c2ccc(Cl)cc2)cc1	i	i	i	i	i	i
COc1cc(C2C=C(c3cccs3)Nc3ncnn32)cc(OC)c1OC (stereo not drawn)	i	nt	nt	i	nt	220.8
C=CCN1C(=O)/C(=C/C=C2/N(CC)c3ccc(S(=O)(=O)N(C)C)cc3N2CC)SC1=S	i	i	i	i	i	164
Oc1ccc2ccccc2c1CN1CCCCC1	25.6	i	i	i	i	109.3
O=C(OCn1nnc2ccccc2c1=O)c1ccc(Br)o1	35	i	i	i	i	i
CCN(CC)C(=O)Cn1cc(S(=O)(=O)Cc2cccc([N+](=O)[O-])c2)c2ccccc21	24.4	i	i	i	i	i
COc1ccc(S[C@]2(C(=O)N3CCCC3)CC(=O)N(C(=O)c3ccccc3)[C@@H]2c2ccc(OC)cc2)cc1	nt	i	i	nt	i	nt
CNc1nc(-c2c(C)[nH]c3ccc(OC)cc23)cs1	i	i	i	88	i	i
CC[C@@]12C(=O)N(c3ccc(OC)cc3)C(=O)N1[C@H](c1cccc(C)c1)[C@@H]1C(=O)N(Cc3ccccc3)C(=O)[C@@H]12	35	nt	nt	i	nt	i
COc1ccc(-n2nnnc2C(CCc2ccccc2)N2CCN(C/C=C/c3ccccc3)CC2)cc1 (stereo not drawn)	24	i	i	nt	i	nt

Screening data as filed in PubChem BioAssay.
